Experimental data reported in article PMC8453095 (Journal of molecular biology, 2021).

Columns and labels:
DnaG(ZBD+RPD) = DnaG(ZBD+RPD) (Bacillus subtilis, UniProt P05096); type: biochemical
Summary of the method: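 His-tagged DnaGΔ440-603 (ZBD+RPD), expressed in BL21(DE3) cells and Ni-affinity purified, used at 200 nM. Template (500 nM ssDNA) and NTPs (0.4 mM ATP, CTP, UTP; GTP 0–400 μM) briefly preincubated ± inhibitor before enzyme. Buffer: 50 mM Tris pH 7.5, 10 mM Mg acetate, 5 mM MnCl2, 5 mM CaCl2. Ran at 37°C. Dye read at 5, 10, 20 and 30 min (ex 485/em 528 nm). V0 was normalised to enzyme, and Ki came from inhibition-model fits; n≥3.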

full-length DnaG = target: T1, full-length DnaG (Bacillus subtilis, UniProt P05096); type: biochemical
T1 sequence (P05096 1-603): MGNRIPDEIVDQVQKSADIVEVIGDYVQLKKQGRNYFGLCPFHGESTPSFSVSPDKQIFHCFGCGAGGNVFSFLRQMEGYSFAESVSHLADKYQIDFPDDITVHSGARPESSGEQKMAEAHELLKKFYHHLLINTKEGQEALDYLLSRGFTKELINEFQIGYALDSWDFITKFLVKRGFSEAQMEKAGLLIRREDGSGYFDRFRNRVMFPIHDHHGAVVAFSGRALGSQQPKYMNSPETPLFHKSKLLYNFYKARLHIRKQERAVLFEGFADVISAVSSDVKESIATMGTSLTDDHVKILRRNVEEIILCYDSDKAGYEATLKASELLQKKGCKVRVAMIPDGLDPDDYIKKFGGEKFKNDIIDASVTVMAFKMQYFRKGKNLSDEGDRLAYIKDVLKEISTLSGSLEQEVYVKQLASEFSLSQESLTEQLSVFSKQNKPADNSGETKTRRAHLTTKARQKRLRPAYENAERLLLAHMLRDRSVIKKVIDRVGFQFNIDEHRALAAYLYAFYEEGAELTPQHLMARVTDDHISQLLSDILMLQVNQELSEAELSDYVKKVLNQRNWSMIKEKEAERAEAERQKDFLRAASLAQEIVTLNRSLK
Summary of the method: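 Full-length His-tagged DnaG, Ni-affinity purified, at 100 nM was added last to 500 nM ssDNA template with 0.4 mM ATP, CTP, UTP and GTP at 0, 12.5, 25, 50, 100, 200 or 400 μM, preincubated ± inhibitor. Buffer: 50 mM Tris pH 7.5 with Mg2+, Mn2+, Ca2+ and 10 mM DTT. Incubated 37°C, 30 min; heteroduplex dye fluorescence read at four time points. V0 per enzyme; Ki fitted to competitive/uncompetitive/noncompetitive/mixed models; n≥3.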

Row | Ki (DnaG(ZBD+RPD)) [µM] | Ki (full-length DnaG) [µM] | Structure (SMILES)
1 | 115 ± 17.8 | 163 ± 37 | Nc1nc2c(ncn2[C@@H]2O[C@H](COP(=O)(O)OP(=O)(O)OP(=O)(O)O)[C@@H](OP(=O)(O)OP(=O)(O)O)[C@H]2O)c(=O)[nH]1 [pppGpp]
2 | – | 777 ± 110 | Nc1nc2c(ncn2[C@@H]2O[C@H](COP(=O)(O)OP(=O)(O)O)[C@@H](OP(=O)(O)OP(=O)(O)O)[C@H]2O)c(=O)[nH]1 [ppGpp]
